{"source": "ChEMBL document CHEMBL1687720", "about": "(Antimicrob Agents Chemother, 2009)", "key": {"[1]": {"test_system": "Plasmodium falciparum", "assay": "Upregulation of thioredoxin reductase mRNA level in Plasmodium falciparum 3D7 trophozoites at 126 nM after 12 hrs by RT-qPCR analysis relative to untreated control", "format": "functional, organism-based", "how_it_was_run": "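Synchronized 3D7 trophozoites in RPMI/Albumax culture at 37°C under 3% O2, 3% CO2 were exposed 12, 15 or 18 h, then harvested by 0.02% saponin lysis. RNA was reverse-transcribed and analyzed by real-time PCR in quadruplicate. Quantification used ΔΔCT with 18S rRNA reference (LDH also checked), expressed as % of untreated control.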"}, "[2]": {"test_system": "Plasmodium berghei", "assay": "Antimalarial activity against Plasmodium berghei infected in mouse assessed as reduction in parasite load at 10 mg/kg for 4 days treated postinfection measured on day 7", "format": "functional", "parameters": "scale not given: the % may be the effect or the level left", "how_it_was_run": "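Murine Plasmodium berghei infection model. Compound given subcutaneously at 10 mg/kg for 4 days after infection, 13 treated mice and 13 controls. Parasitemia is compared with untreated controls, with significance by Fisher's exact test.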"}, "[3]": {"assay": "Cytotoxicity against human A549 cells assessed as reduction in viable cells at 60 uM by Trypan blue assay", "format": "cell-based", "settings": "read-out: INH", "how_it_was_run": "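A549 cells are grown in DMEM with 10% FCS at 37°C and 5% CO2, and treated for 24 h. They are washed in cold PBS and trypsinized. Viable and nonviable cells are counted by trypan blue exclusion on a hemocytometer.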"}, "[4]": {"test_system": "A549", "assay": "Effect on thioredoxin reductase expression in human A549 cells assessed as transcript level at 5 nM after 24 hrs by RT-qPCR analysis relative to untreated control", "format": "functional", "settings": "in the assay text read “5 µM” for “5 nM”", "how_it_was_run": "(§1)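 A549 cells are seeded at 2.5 × 10^5 per 25-cm2 well. At 40–45% confluence they are treated for 24 h with 166 or 662 μM, 158 or 315 μM, or 5 or 24 μM compound; controls receive <5% DMSO. Total RNA is DNase-treated and qRT-PCR is run in quadruplicate. Values are normalized to GAPDH and given as % of untreated control.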"}, "[5]": {"test_system": "A549", "assay": "Effect on thioredoxin reductase expression in human A549 cells assessed as transcript level at 24 nM after 24 hrs by RT-qPCR analysis relative to untreated control", "format": "functional", "settings": "in the assay text read “24 µM” for “24 nM”", "how_it_was_run": "as §1"}, "[6]": {"test_system": "A549", "assay": "Inhibition of glutathione peroxidase in human A549 cells assessed as enzyme activity at 5 µM after 24 hrs relative to untreated control", "parameters": "scale not given: the % may be the effect or the level left"}, "[7]": {"test_system": "A549", "assay": "Inhibition of glutathione peroxidase in human A549 cells assessed as enzyme activity at 24 µM after 24 hrs relative to untreated control", "parameters": "scale not given: the % may be the effect or the level left"}, "[8]": {"test_system": "A549", "assay": "Effect on glutathione peroxidase expression in human A549 cells assessed as transcript level at 5 µM after 24 hrs by RT-qPCR analysis relative to untreated control"}, "[9]": {"test_system": "Plasmodium falciparum", "assay": "Antiplasmodial activity against chloroquine-resistant Plasmodium falciparum K1 in presence of artemisinin", "format": "functional"}, "[10]": {"test_system": "Plasmodium falciparum", "assay": "Antiplasmodial activity against chloroquine-resistant Plasmodium falciparum K1 in presence of artesunate", "format": "functional"}, "[11]": {"test_system": "Plasmodium falciparum", "assay": "Antiplasmodial activity against chloroquine-resistant Plasmodium falciparum K1 in presence of amodiaquine", "format": "functional"}, "[12]": {"test_system": "Plasmodium falciparum", "assay": "Antiplasmodial activity against chloroquine-resistant Plasmodium falciparum K1 in presence of mefloquine", "format": "functional"}, "[13]": {"test_system": "Plasmodium falciparum", "assay": "Antiplasmodial activity against chloroquine-resistant Plasmodium falciparum K1 in presence of pyrimethamine", "format": "functional"}, "[14]": {"test_system": "A549", "assay": "Effect on thioredoxin reductase expression in human A549 cells assessed as transcript level at 662 nM after 24 hrs by RT-qPCR analysis relative to untreated control", "format": "functional", "settings": "in the assay text read “662 uM” for “662 nM”", "how_it_was_run": "as §1"}, "[15]": {"test_system": "A549", "assay": "Effect on glutathione S-transferase expression in human A549 cells assessed as transcript level at 166 nM after 24 hrs by RT-qPCR analysis relative to untreated control", "format": "functional", "settings": "in the assay text read “166 µM” for “166 nM”", "how_it_was_run": "as §1"}, "[16]": {"test_system": "A549", "assay": "Effect on glutathione reductase expression in human A549 cells assessed as transcript level at 662 nM after 24 hrs by RT-qPCR analysis relative to untreated control", "format": "functional", "settings": "in the assay text read “662 µM” for “662 nM”", "how_it_was_run": "as §1"}, "[17]": {"test_system": "A549", "assay": "Effect on glutathione peroxidase expression in human A549 cells assessed as transcript level at 166 nM after 24 hrs by RT-qPCR analysis relative to untreated control", "format": "functional", "settings": "in the assay text read “166 µM” for “166 nM”", "how_it_was_run": "as §1"}, "[18]": {"test_system": "A549", "assay": "Inhibition of glutathione peroxidase in human A549 cells assessed as enzyme activity at 166 µM after 24 hrs relative to untreated control", "parameters": "scale not given: the % may be the effect or the level left"}, "[19]": {"test_system": "A549", "assay": "Inhibition of glutathione S-transferase in human A549 cells assessed as enzyme activity at 166 µM after 24 hrs relative to untreated control", "parameters": "scale not given: the % may be the effect or the level left"}, "[20]": {"test_system": "A549", "assay": "Inhibition of glutathione S-transferase in human A549 cells assessed as enzyme activity at 662 µM after 24 hrs relative to untreated control", "parameters": "scale not given: the % may be the effect or the level left"}, "[21]": {"molecular_target": "T1, Thioredoxin reductase (Homo sapiens, UniProt Q16881+Q9NNW7+Q86VQ6)", "assay": "Inhibition of thioredoxin reductase in human A549 cells assessed as enzyme activity at 166 µM after 24 hrs by DTNB assay relative to untreated control", "parameters": "scale not given: the % may be the effect or the level left"}, "[22]": {"test_system": "A549", "assay": "Effect on thioredoxin reductase expression in human A549 cells assessed as transcript level at 158 nM after 24 hrs by RT-qPCR analysis relative to untreated control", "format": "functional", "settings": "in the assay text read “158 µM” for “158 nM”", "how_it_was_run": "as §1"}, "[23]": {"test_system": "A549", "assay": "Inhibition of glutathione peroxidase in human A549 cells assessed as enzyme activity at 158 µM after 24 hrs relative to untreated control", "parameters": "scale not given: the % may be the effect or the level left"}, "[24]": {"test_system": "A549", "assay": "Inhibition of glutathione peroxidase in human A549 cells assessed as enzyme activity at 315 µM after 24 hrs relative to untreated control", "parameters": "scale not given: the % may be the effect or the level left"}, "[25]": {"test_system": "A549", "assay": "Inhibition of glutathione S-transferase in human A549 cells assessed as enzyme activity at 158 µM after 24 hrs relative to untreated control", "parameters": "scale not given: the % may be the effect or the level left"}, "[26]": {"test_system": "A549", "assay": "Inhibition of glutathione S-transferase in human A549 cells assessed as enzyme activity at 315 µM after 24 hrs relative to untreated control", "parameters": "scale not given: the % may be the effect or the level left"}, "[27]": {"molecular_target": "T1, Thioredoxin reductase", "assay": "Inhibition of thioredoxin reductase in human A549 cells assessed as enzyme activity at 158 µM after 24 hrs by DTNB assay relative to untreated control", "parameters": "scale not given: the % may be the effect or the level left"}}, "note": "Activity calls are given as the source filed them. The calls are words filed in the database; no cut-off is given here."}
{"smiles": "O=c1oc2c(O)c(O)c(O)c3c(=O)oc4c(O)c(O)c(O)c1c4c23", "note": "[CORULEOELLAGIC ACID]", "values": [{"measurement": "Activity", "setting": "[1]", "value": "inactive"}, {"measurement": "Activity", "setting": "[2]", "value": 30, "unit": "%"}, {"measurement": "cytotoxicity at 60 µM", "setting": "[3]", "value": 50, "unit": "%"}, {"measurement": "Activity", "setting": "[4]", "value": 76, "unit": "%"}, {"measurement": "Activity", "setting": "[5]", "value": 73, "unit": "%"}, {"measurement": "Activity", "setting": "[6]", "value": 85, "unit": "%"}, {"measurement": "Activity", "setting": "[7]", "value": 78, "unit": "%"}, {"measurement": "Activity", "setting": "[8]", "value": 51, "unit": "%"}]}
{"smiles": "O=c1oc2c(O)c(O)cc3c(=O)oc4c(O)c(O)cc1c4c23", "note": "[ELLAGIC ACID]", "values": [{"measurement": "FIC50", "setting": "[9]", "value": 1}, {"measurement": "FIC50", "setting": "[10]", "value": 1}, {"measurement": "FIC50", "setting": "[11]", "value": 1}, {"measurement": "FIC50", "setting": "[12]", "value": 1}, {"measurement": "FIC50", "setting": "[13]", "value": 1}, {"measurement": "Activity", "setting": "[14]", "value": 131, "unit": "%"}, {"measurement": "Activity", "setting": "[15]", "value": 122, "unit": "%"}, {"measurement": "Activity", "setting": "[16]", "value": 125, "unit": "%"}, {"measurement": "Activity", "setting": "[17]", "value": 109, "unit": "%"}, {"measurement": "Activity", "setting": "[18]", "value": 86, "unit": "%"}, {"measurement": "Activity", "setting": "[19]", "value": 109, "unit": "%"}, {"measurement": "Activity", "setting": "[20]", "value": 101, "unit": "%"}, {"measurement": "Activity", "setting": "[21]", "value": 82, "unit": "%"}]}
{"smiles": "O=c1oc2c(O)c(O)c(O)c3c(=O)oc4c(O)c(O)cc1c4c23", "note": "[FLAVELLAGIC ACID]", "values": [{"measurement": "Activity", "setting": "[22]", "value": 97, "unit": "%"}, {"measurement": "Activity", "setting": "[23]", "value": 122, "unit": "%"}, {"measurement": "Activity", "setting": "[24]", "value": 112, "unit": "%"}, {"measurement": "Activity", "setting": "[25]", "value": 99, "unit": "%"}, {"measurement": "Activity", "setting": "[26]", "value": 121, "unit": "%"}, {"measurement": "Activity", "setting": "[27]", "value": 91, "unit": "%"}]}
